Converted amounts (≈) assume the structure as drawn.
How the values were obtained:
[1] = target: Structural capsid protein (Human immunodeficiency virus 1, UniProt Q76129); assay: Inhibition of CAI-biotin peptide binding to GST-tagged HIV1 capsid C-terminal domain by alphascreen assay
Summary of the method: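 Competitive AlphaScreen assay: test compound competes with CAI-biotin peptide for binding to GST-CA. IC50 is the compound concentration that lowers the AlphaScreen signal by 50%.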

[2] = Solubility of compound in PBS by UV spectral analysis; format: physicochemical
[3] = Cytotoxicity against human MT4 cells after 72 hrs by XTT assay; format: cell-based
Summary of the method: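 The XTT read-out was run in parallel with the MT-4 infectivity assay, with two-fold serial compound dilutions on MT-4 cells.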

[4] = tested on: Human immunodeficiency virus 1; assay: Antiviral activity against HIV1 NL4-3 infected in human MT4 cells assessed as inhibition of viral replication after 3 days by luciferase reporter gene assay; format: functional, organism-based; conditions: Human immunodeficiency virus 1, NL4-3, MT4, 72 h
Summary of the method: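 Two-fold serial dilutions of compound were added to MT-4 cells infected with HIV-1 NL4-3 carrying a Renilla luciferase reporter. Replication was read as luciferase activity after 3 days. EC50 is the concentration inhibiting replication by 50%.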

Structural capsid protein, sequence (Q76129 whole entry, the tested form may be a part): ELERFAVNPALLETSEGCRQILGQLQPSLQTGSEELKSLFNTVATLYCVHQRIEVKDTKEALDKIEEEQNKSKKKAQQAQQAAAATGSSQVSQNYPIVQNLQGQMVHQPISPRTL

SMILES	IC50 [1] [µM]	solubility [2] [µM]	CC50 at 72 h [3] [µM]	EC50 [4] [µM]
CCOC(=O)c1cccc(Nc2ccnc(-c3ccncc3)n2)c1	> 100	46 (≈ 14.7 µg/mL)		
O=C(NCCF)c1ccc(Nc2ccnc(-c3cccnc3)n2)cc1F	43	84 (≈ 29.8 µg/mL)		
Cc1cc(Nc2ccc(C(=O)N3CCN(c4ccc(F)cc4)CC3)cc2)nc(-c2cccnc2)n1	20	42 (≈ 19.7 µg/mL)		
CCOC(=O)c1ccc(Nc2ccnc(-c3cccnc3)n2)cc1	19	61 (≈ 19.5 µg/mL)		
Cc1cc(Nc2ccc(C(=O)NCCF)c(F)c2)nc(-c2ccncc2)n1	> 100	9 (≈ 3.32 µg/mL)		
CC(=O)c1ccc(Nc2cc(C)nc(-c3cccnc3)n2)cc1F	25	32 (≈ 10.3 µg/mL)		
Cc1cc(Nc2ccc(C(=O)NCCF)cc2F)nc(-c2cccnc2)n1	15	50 (≈ 18.5 µg/mL)	> 100	> 100
Cc1cc(Nc2cc(F)c(F)c(F)c2)nc(-c2cccnc2)n1	22	73 (≈ 23.1 µg/mL)		
O=C(NCCF)c1ccc(Nc2ccnc(-c3ccncc3)n2)cc1	> 100	97 (≈ 32.7 µg/mL)		
O=C(NCCF)c1ccc(Nc2ccnc(-c3cccnc3)n2)c(F)c1	73	96 (≈ 34.1 µg/mL)		
CCOC(=O)c1ccc(Nc2ccnc(-c3ccncc3)n2)cc1	28	52 (≈ 16.7 µg/mL)		
CCOC(=O)c1cccc(Nc2ccnc(-c3cccnc3)n2)c1	21	92 (≈ 29.5 µg/mL)		
CC(=O)c1cccc(Nc2cc(C)nc(-c3ccncc3)n2)c1	> 100	29 (≈ 8.83 µg/mL)		
Cc1cc(Nc2ccc(C(=O)N3CCN(C(=O)C4CCCO4)CC3)cc2)nc(-c2cccnc2)n1 (configuration not stated)	54	99 (≈ 46.8 µg/mL)		
CC(=O)c1cc(Nc2cc(C)nc(-c3cccnc3)n2)ccc1F	9	40 (≈ 12.9 µg/mL)	> 100	> 100
Cc1cc(Nc2ccc(C(=O)NCCF)cc2)nc(-c2cccnc2)n1	8	99 (≈ 34.8 µg/mL)	44	25
CCOC(=O)c1ccc(Nc2cc(C)nc(-c3cccnc3)n2)cc1	21	71 (≈ 23.7 µg/mL)		
Fc1ccc(Nc2ccnc(-c3cccnc3)n2)cc1F	38	67 (≈ 19 µg/mL)		

SMILES	IC50 [1] [µM]	solubility [2] [µM]	CC50 at 72 h [3] [µM]	EC50 [4] [µM]
CC(=O)c1cc(Nc2cc(C)nc(-c3ccncc3)n2)ccc1F	83	23 (≈ 7.41 µg/mL)		
O=C(NCCF)c1cc(Nc2ccnc(-c3cccnc3)n2)ccc1F	68	97 (≈ 34.5 µg/mL)		
CCOC(=O)c1ccccc1Nc1ccnc(-c2cccnc2)n1	> 100	94 (≈ 30.1 µg/mL)		
Cc1cc(Nc2ccc(C(=O)NCCF)c(F)c2)nc(-c2cccnc2)n1	3	98 (≈ 36.2 µg/mL)	35	20
Cc1cc(Nc2ccc(C(=O)NCCF)cc2)nc(-c2ccncc2)n1	> 100	40 (≈ 14.1 µg/mL)		
Cc1cc(Nc2cc(C(=O)NCCF)ccc2F)nc(-c2cccnc2)n1	52	98 (≈ 36.2 µg/mL)		
CC(=O)c1ccc(F)c(Nc2cc(C)nc(-c3cccnc3)n2)c1	> 100	58 (≈ 18.7 µg/mL)		
CC(=O)c1ccc(Nc2cc(C)nc(-c3cccnc3)n2)cc1	12	94 (≈ 28.6 µg/mL)	77	50
Fc1ccc(Nc2ccnc(-c3ccncc3)n2)cc1F	81	42 (≈ 11.9 µg/mL)		
CC(=O)c1ccc(Nc2ccnc(-c3ccncc3)n2)cc1	> 100	37 (≈ 10.7 µg/mL)		
CCOC(=O)c1ccc(Nc2ccnc(-c3cccnc3)n2)c(F)c1	30	53 (≈ 17.9 µg/mL)		
CC(=O)c1ccc(Nc2ccnc(-c3cccnc3)n2)cc1	53	98 (≈ 28.5 µg/mL)		
O=C(NCCF)c1ccc(Nc2ccnc(-c3cccnc3)n2)cc1	34	99 (≈ 33.4 µg/mL)		
CC(=O)c1ccc(Nc2cc(C)nc(-c3ccncc3)n2)cc1	54	6 (≈ 1.83 µg/mL)		
CCOC(=O)c1ccc(Nc2cc(C)nc(-c3ccncc3)n2)cc1	36	4 (≈ 1.34 µg/mL)		
CC(=O)c1cccc(Nc2ccnc(-c3cccnc3)n2)c1	39	97 (≈ 28.2 µg/mL)		
CC(=O)c1cccc(Nc2cc(C)nc(-c3cccnc3)n2)c1	10	95 (≈ 28.9 µg/mL)	64	23

From ChEMBL document CHEMBL3822354, “Synthesis and evaluation of 2-pyridinylpyrimidines as inhibitors of HIV-1 structural protein assembly” (Bioorg Med Chem Lett, 2016)
